In ChEMBL document CHEMBL4689842, “EUbOPEN Chemogenomics Library wave 1” (2021):

System: HEK-293T
Assay: Multiplex assay against HEK293T;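 on Population Tubulin-Different-Phenotype (%): share of the cells with healthy nuclei that show this phenotype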
Type: toxicity, cell-based
Conditions: human
How it was run: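 Four dyes were applied at seeding to live cells: Hoechst33342, BioTracker Green Microtubule Cytoskeleton Dye, MitoTracker Red and Annexin V Alexa Fluor 680. Imaging after compound addition used a CQ1 microscope at 37°C and 5% CO2. CellPathfinder machine-learning gating then sorted cells into Hoechst high-intensity objects or normal cells, normal cells into healthy, pyknosed or fragmented nuclei, and pyknosed cells into mitotic or apoptotic, with tubulin, mitochondrial-mass and membrane-permeability phenotypes given as per cents of healthy-nucleus cells.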

[1] = 12 h, 1 µM, compound concentration 1 uM, replicate 1
[2] = 12 h, 1 µM, compound concentration 1 uM, replicate 2
[3] = 12 h, 10 µM, compound concentration 10 uM, replicate 1
[4] = 12 h, 10 µM, compound concentration 10 uM, replicate 2
[5] = 24 h, 1 µM, compound concentration 1 uM, replicate 1
[6] = 24 h, 1 µM, compound concentration 1 uM, replicate 2
[7] = 24 h, 10 µM, compound concentration 10 uM, replicate 1
[8] = 24 h, 10 µM, compound concentration 10 uM, replicate 2
[9] = 48 h, 1 µM, compound concentration 1 uM, replicate 1
[10] = 48 h, 1 µM, compound concentration 1 uM, replicate 2
[11] = 48 h, 10 µM, compound concentration 10 uM, replicate 1
[12] = 48 h, 10 µM, compound concentration 10 uM, replicate 2

O=C(Nc1ccc(Cl)cc1)Nc1cccc(-c2cccc(N3CCCC3)n2)c1 was tested, and the “Population Apoptotic (%)” value [1] was 51%, the “Population Fragmented Nuclei (%)” value [1] was 10% and the “Population Hoechst High Intensity Objects (%)” value [1] was 12%. The “Population Membrane Permeable-Phenotype (%)” value [1] was 2%, the “Population Mitochondria Different-Phenotype (%)” value [1] was 63% and the “Population Mitotic Cells (%)” value [1] was 48%. The “Population Normal (%)” value [1] was 87%, the “Population Pyknosed Nuclei (%)” value [1] was 45% and the “Population Tubulin-Different-Phenotype (%)” value [1] was 46%. The “Population Apoptotic (%)” value [2] was 17%, the “Population Fragmented Nuclei (%)” value [2] was 5% and the “Population Healthy Nuclei (%)” value [2] was 43%. For the same molecule, the “Population Hoechst High Intensity Objects (%)” value [2] was 5%, the “Population Membrane Permeable-Phenotype (%)” value [2] was 16% and the “Population Mitochondria Different-Phenotype (%)” value [2] was 6%. For the same molecule, the “Population Mitotic Cells (%)” value [2] was 82%, the “Population Normal (%)” value [2] was 94% and the “Population Pyknosed Nuclei (%)” value [2] was 51%. For the same molecule, the “Population Tubulin-Different-Phenotype (%)” value [2] was 17%, the “Population Apoptotic (%)” value [3] was 85% and the “Population Fragmented Nuclei (%)” value [3] was 31%. For the same molecule, the “Population Healthy Nuclei (%)” value [3] was 2%, the “Population Hoechst High Intensity Objects (%)” value [3] was 32% and the “Population Membrane Permeable-Phenotype (%)” value [3] was 66%. The “Population Mitochondria Different-Phenotype (%)” value [3] was 0%, the “Population Mitotic Cells (%)” value [3] was 14% and the “Population Normal (%)” value [3] was 68%. For the same molecule, the “Population Pyknosed Nuclei (%)” value [3] was 65%, the “Population Tubulin-Different-Phenotype (%)” value [3] was 33% and the “Population Apoptotic (%)” value [4] was 46%. For the same molecule, the “Population Fragmented Nuclei (%)” value [4] was 7%, the “Population Healthy Nuclei (%)” value [4] was 14% and the “Population Hoechst High Intensity Objects (%)” value [4] was 9%. The “Population Membrane Permeable-Phenotype (%)” value [4] was 70%, the “Population Mitochondria Different-Phenotype (%)” value [4] was 10% and the “Population Mitotic Cells (%)” value [4] was 53%. The “Population Normal (%)” value [4] was 90%, the “Population Pyknosed Nuclei (%)” value [4] was 78% and the “Population Tubulin-Different-Phenotype (%)” value [4] was 60%. For the same molecule, the “Population Apoptotic (%)” value [5] was 49%, the “Population Fragmented Nuclei (%)” value [5] was 9% and the “Population Healthy Nuclei (%)” value [5] was 47%. The “Population Hoechst High Intensity Objects (%)” value [5] was 11%, the “Population Membrane Permeable-Phenotype (%)” value [5] was 9% and the “Population Mitochondria Different-Phenotype (%)” value [5] was 38%. The “Population Mitotic Cells (%)” value [5] was 50%, the “Population Normal (%)” value [5] was 88% and the “Population Pyknosed Nuclei (%)” value [5] was 43%. The “Population Tubulin-Different-Phenotype (%)” value [5] was 37%, the “Population Apoptotic (%)” value [6] was 9% and the “Population Fragmented Nuclei (%)” value [6] was 8%. The “Population Healthy Nuclei (%)” value [6] was 60%, the “Population Hoechst High Intensity Objects (%)” value [6] was 3% and the “Population Membrane Permeable-Phenotype (%)” value [6] was 24%. The “Population Mitochondria Different-Phenotype (%)” value [6] was 2%, the “Population Mitotic Cells (%)” value [6] was 90% and the “Population Normal (%)” value [6] was 96%. The “Population Pyknosed Nuclei (%)” value [6] was 30%, the “Population Tubulin-Different-Phenotype (%)” value [6] was 28% and the “Population Apoptotic (%)” value [7] was 85%. For the same molecule, the “Population Fragmented Nuclei (%)” value [7] was 43%, the “Population Healthy Nuclei (%)” value [7] was 6% and the “Population Hoechst High Intensity Objects (%)” value [7] was 45%. The “Population Membrane Permeable-Phenotype (%)” value [7] was 0%, the “Population Mitochondria Different-Phenotype (%)” value [7] was 50% and the “Population Mitotic Cells (%)” value [7] was 14%. For the same molecule, the “Population Normal (%)” value [7] was 54%, the “Population Pyknosed Nuclei (%)” value [7] was 50% and the “Population Tubulin-Different-Phenotype (%)” value [7] was 66%. The “Population Apoptotic (%)” value [8] was 56%, the “Population Fragmented Nuclei (%)” value [8] was 8% and the “Population Healthy Nuclei (%)” value [8] was 14%. The “Population Hoechst High Intensity Objects (%)” value [8] was 30%, the “Population Membrane Permeable-Phenotype (%)” value [8] was 43% and the “Population Mitochondria Different-Phenotype (%)” value [8] was 12%. For the same molecule, the “Population Mitotic Cells (%)” value [8] was 43%, the “Population Normal (%)” value [8] was 69% and the “Population Pyknosed Nuclei (%)” value [8] was 76%. The “Population Tubulin-Different-Phenotype (%)” value [8] was 56%, the “Population Apoptotic (%)” value [9] was 47% and the “Population Fragmented Nuclei (%)” value [9] was 11%. The “Population Healthy Nuclei (%)” value [9] was 57%, the “Population Hoechst High Intensity Objects (%)” value [9] was 9% and the “Population Membrane Permeable-Phenotype (%)” value [9] was 5%. The “Population Mitochondria Different-Phenotype (%)” value [9] was 14%, the “Population Mitotic Cells (%)” value [9] was 52% and the “Population Normal (%)” value [9] was 90%. For the same molecule, the “Population Pyknosed Nuclei (%)” value [9] was 30%, the “Population Tubulin-Different-Phenotype (%)” value [9] was 38% and the “Population Apoptotic (%)” value [10] was 7%. For the same molecule, the “Population Fragmented Nuclei (%)” value [10] was 5%, the “Population Healthy Nuclei (%)” value [10] was 82% and the “Population Hoechst High Intensity Objects (%)” value [10] was 2%. For the same molecule, the “Population Membrane Permeable-Phenotype (%)” value [10] was 26%, the “Population Mitochondria Different-Phenotype (%)” value [10] was 0% and the “Population Mitotic Cells (%)” value [10] was 92%. For the same molecule, the “Population Normal (%)” value [10] was 97%, the “Population Pyknosed Nuclei (%)” value [10] was 11% and the “Population Tubulin-Different-Phenotype (%)” value [10] was 19%. For the same molecule, the “Population Apoptotic (%)” value [11] was 80%, the “Population Fragmented Nuclei (%)” value [11] was 61% and the “Population Healthy Nuclei (%)” value [11] was 7%. The “Population Hoechst High Intensity Objects (%)” value [11] was 40%, the “Population Membrane Permeable-Phenotype (%)” value [11] was 25% and the “Population Mitochondria Different-Phenotype (%)” value [11] was 50%. The “Population Mitotic Cells (%)” value [11] was 19%, the “Population Normal (%)” value [11] was 59% and the “Population Pyknosed Nuclei (%)” value [11] was 30%. For the same molecule, the “Population Tubulin-Different-Phenotype (%)” value [11] was 87%, the “Population Apoptotic (%)” value [12] was 52% and the “Population Fragmented Nuclei (%)” value [12] was 22%. The “Population Healthy Nuclei (%)” value [12] was 22%, the “Population Hoechst High Intensity Objects (%)” value [12] was 26% and the “Population Membrane Permeable-Phenotype (%)” value [12] was 72%. For the same molecule, the “Population Mitochondria Different-Phenotype (%)” value [12] was 6%, the “Population Mitotic Cells (%)” value [12] was 47% and the “Population Normal (%)” value [12] was 73%. The “Population Pyknosed Nuclei (%)” value [12] was 54% and the “Population Tubulin-Different-Phenotype (%)” value [12] was 79%.
